According to paper PMC7114262 (Antiviral Research, 2005):

Legend:
[1] = Cytotoxicity, tetrazolium dye assay, growing HEL monolayers; assay type: cell-based; conditions: human, growing HEL fibroblast monolayers
Outline: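 Cytotoxicity in growing HEL fibroblasts: cells not serum-starved, about 10% confluent when compound was added. Viability read by tetrazolium colorimetric dye after 72 h of exposure, as absorbance at 470 nm relative to DMSO-matched control wells. CC50 obtained by linear regression of percent inhibition versus concentration, reported as mean ± standard deviation of quadruplicate experiments.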

[2] = Cytotoxicity, tetrazolium dye assay, static HEL monolayers; assay type: cell-based, human; conditions: human, static (confluent, serum-starved) HEL fibroblast monolayers
Outline: (§1)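 Confluent HEL fibroblasts serum-starved 48 h, then exposed to a range of compound concentrations without virus or methylcellulose. After 72 h, viability read by tetrazolium colorimetric dye at 470 nm, as a percentage of DMSO-matched control wells. CC50 obtained by linear regression of percent inhibition against concentration, reported as mean ± standard deviation of quadruplicate experiments.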

NF-κB = assay: EMSA of HCMV-mediated NF-κB activation; assay type: cell-based, human; conditions: 24 hpi; 20 μM baicalein, 50 μM genistein
[3] = test system: cdk2, cyclin E, p53, and PCNA; assay: Immunoblot of HCMV-induced cell cycle regulatory proteins; assay type: cell-based, human; conditions: 24 hpi; 50 μM ganciclovir, 20 μM baicalein, 50 μM genistein
Outline: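 Confluent, serum-starved HEL cells given compound (20 or 50 μM final; 50 μM ganciclovir control) from 1 h before and throughout HCMV infection. Harvested at 24 hpi in SDS sample buffer and run on 8–10% SDS-PAGE. Immunoblotted for cdk2, cyclin E, p53 and PCNA (milk block, primary overnight at 4 °C, HRP secondary, ECL). Bands quantified by densitometry of scanned films.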

[4] = test system: HCMV proteins (IE1-72, IE2-86, UL84, UL94); assay: Western blot / immunoprecipitation of HCMV proteins in infected HEL cells; assay type: cell-based, human cytomegalovirus
HCMV DNA [5] = assay: Reversibility of antiviral effect after drug removal; assay type: cell-based, human cytomegalovirus; conditions: drug removed at 72 hpi; 20 μM baicalein, 50 μM genistein
Outline: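 HEL cells infected with HCMV in presence of compound (20 or 50 μM) for 72 h. Medium then replaced with drug-free medium and replication allowed for a further 72 h. Viral DNA measured at 24 h intervals by 32P-probe dot blot hybridization; experiment reproduced twice.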

[6] = persons on a high soy diet, estimated; ref Adlercreutz et al., 1993; cited from earlier work
HCMV = conditions: ≤12 μM genistein, IE1-72 protein levels at 24 hpi; ref Slobbe-van Drunen et al., 1997; cited from earlier work
Static HEL fibroblasts = assay: Cytotoxicity, tetrazolium dye assay, static HEL monolayers; assay type: cell-based, human; conditions: 20 μM (5.4 μg/ml) baicalein, 50 μM (13.5 μg/ml) genistein
Outline: as §1

HCMV DNA [7] = assay: HCMV DNA assay; assay type: cell-based, human cytomegalovirus
Outline: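 Confluent HEL cells serum-starved 48 h, then infected with HCMV at 2–5 pfu/cell with or without compound; 50 μM ganciclovir served as control. At 72 hpi, wells were frozen in PBS at −80 °C and thawed. DNA was denatured in NaOH/NaCl, neutralized with Tris pH 7.0, and baked onto nitrocellulose. Serial dilutions were probed 14 h at 42 °C with 32P nick-translated Towne genomic DNA and read by autoradiography; four independent experiments.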

[8] = test system: HCMV tegument protein pp65; assay: HCMV nuclear translocation, pp65 fluorescence microscopy; assay type: cell-based, human cytomegalovirus; conditions: 6 hpi; 20 μM baicalein, 50 μM genistein
Outline: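 Confluent HEL fibroblasts on chamber slides, serum-starved overnight and chilled on ice. Ice-cold compound-containing or plain DMEM added 10 min before infection with HCMV at 2–5 pfu/cell ± compound: 1 h at 4 °C, then 1 h at 37 °C. Cells washed and kept 5 h at 37 °C ± compound. Methanol-fixed at −20 °C, stained with anti-pp65 (1:1000), fluorescein secondary (1:500) and DAPI; nuclear pp65 examined at 6 hpi.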

EGFR = EGFR (Homo sapiens, UniProt P00533); assay: HCMV-mediated EGFR tyrosine phosphorylation; assay type: cell-based; conditions: shortly after infection; 20 μM baicalein, 50 μM genistein
Chain of EGFR (P00533 25-1210): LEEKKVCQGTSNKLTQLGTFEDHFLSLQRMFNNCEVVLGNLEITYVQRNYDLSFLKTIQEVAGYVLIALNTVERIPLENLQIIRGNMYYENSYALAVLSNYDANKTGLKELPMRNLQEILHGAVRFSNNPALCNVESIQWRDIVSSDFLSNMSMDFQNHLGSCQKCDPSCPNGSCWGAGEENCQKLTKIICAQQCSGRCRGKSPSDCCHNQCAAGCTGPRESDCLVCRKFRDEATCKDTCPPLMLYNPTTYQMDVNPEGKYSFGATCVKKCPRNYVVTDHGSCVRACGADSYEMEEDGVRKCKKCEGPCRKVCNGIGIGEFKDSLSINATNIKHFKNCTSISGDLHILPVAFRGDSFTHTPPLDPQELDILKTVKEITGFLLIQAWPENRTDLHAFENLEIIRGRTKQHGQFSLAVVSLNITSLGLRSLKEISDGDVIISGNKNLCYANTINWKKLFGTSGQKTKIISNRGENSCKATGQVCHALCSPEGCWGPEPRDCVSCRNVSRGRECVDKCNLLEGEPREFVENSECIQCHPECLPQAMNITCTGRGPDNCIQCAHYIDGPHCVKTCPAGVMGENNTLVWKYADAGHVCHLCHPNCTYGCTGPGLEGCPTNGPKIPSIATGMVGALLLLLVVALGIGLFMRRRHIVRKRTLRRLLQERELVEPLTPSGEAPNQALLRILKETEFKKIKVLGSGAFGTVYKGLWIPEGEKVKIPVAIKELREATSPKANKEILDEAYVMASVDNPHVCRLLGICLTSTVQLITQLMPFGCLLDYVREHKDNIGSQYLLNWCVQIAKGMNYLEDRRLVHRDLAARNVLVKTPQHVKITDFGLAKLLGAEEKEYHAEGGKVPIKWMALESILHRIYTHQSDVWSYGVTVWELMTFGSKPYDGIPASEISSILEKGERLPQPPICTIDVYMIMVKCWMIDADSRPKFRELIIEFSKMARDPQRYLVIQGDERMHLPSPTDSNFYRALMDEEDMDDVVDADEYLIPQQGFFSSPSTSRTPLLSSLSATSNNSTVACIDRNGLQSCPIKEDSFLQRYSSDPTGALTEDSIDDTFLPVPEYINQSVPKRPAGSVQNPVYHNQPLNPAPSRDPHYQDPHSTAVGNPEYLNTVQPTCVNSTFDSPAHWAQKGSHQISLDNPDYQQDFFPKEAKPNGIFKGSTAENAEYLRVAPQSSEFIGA

SMILES | CC50 at 72 h [1] | CC50 at 72 h [2] | HCMV-mediated increases in steady-state levels of cdk2, cyclin E, p53, and PCNA [3] | other results
O=C(O)[C@H]1O[C@@H](Oc2cc3oc(-c4ccccc4)cc(=O)c3c(O)c2O)[C@H](O)[C@@H](O)[C@@H]1O [Baicalin] | > 400 µM | > 400 µM |  | 
O=c1c(-c2ccc(O)cc2)coc2cc(O)cc(O)c12 [Genistein] | 124 ± 52 µM | > 200 µM | inhibited | HCMV induction of NF-κB (NF-κB): absent; IE1-72 level ([4]; 50 μM genistein, 24 hpi): slightly lower levels; Reduction of IE2-86 levels ([4]; 50 μM genistein, 24 hpi): ≤ 65%; UL84 and UL94 protein levels ([4]; 50 μM genistein, 48 and 72 hpi respectively): nearly background levels; Reversibility of antiviral effects (HCMV DNA [5]): fully; Steady-state serum levels [6]: 1 to 5 µM; Inhibition of HCMV replication (HCMV): did not inhibit; Cytotoxicity in cell culture at concentration used for mechanism studies (Static HEL fibroblasts): did not display obvious cytotoxicity; inhibition at 50 µM (HCMV DNA [7]; Human betaherpesvirus 5, read-out: Inhibition of HCMV DNA replication): ~95%
O=c1cc(-c2ccccc2)oc2cc(O)c(O)c(O)c12 [Baicalein] | > 100 µM | > 100 µM | inhibited | HCMV induction of NF-κB (NF-κB): absent; Levels of all three kinetic classes of HCMV proteins ([4]; 20 μM baicalein, immunoblot 24, 48, 72 hpi): reduced to nearly background levels; Reversibility of antiviral effects (HCMV DNA [5]): poorly reversible; Nuclear accumulation of pp65 [8]: blocked; HCMV-induced EGFR phosphorylation (EGFR): reduced to background levels; Cytotoxicity in cell culture at concentration used for mechanism studies (Static HEL fibroblasts): did not display obvious cytotoxicity; HCMV DNA level (HCMV DNA [7]; 20 μM baicalein, 72 hpi): reduced to nearly background levels
O=c1cc(-c2ccc(O)cc2)oc2cc(O)cc(O)c12 [Apigenin] | > 100 µM | > 100 µM |  | 
O=c1c(O)c(-c2ccc(O)c(O)c2)oc2cc(O)cc(O)c12 [Quercetin] | > 400 µM | > 400 µM |  | 
O=c1c(-c2ccc(O)cc2)coc2cc(O)ccc12 [Daidzein] | > 200 µM | > 200 µM |  | 
O=c1cc(-c2ccc(O)c(O)c2)oc2cc(O)cc(O)c12 [Luteolin] | 62 ± 10 µM | > 200 µM |  | 
O=c1c(O)c(-c2ccccc2)oc2cc(O)cc(O)c12 [Galangin] | > 400 µM | > 400 µM |  | 
Nc1nc(O)c2ncn(COC(CO)CO)c2n1 [Ganciclovir] |  |  | not affected | 
O=C1C[C@@H](c2ccc(O)cc2)Oc2cc(O)cc(O)c21 [Naringenin] | > 100 µM | > 100 µM |  | 
